Assay outcomes from PubChem.
KDM4C inh: inhibitors of human demethylase GASC-1 KDM4C; inhibition, % at 12.5 µM; AID 720574; GST-KDM4C 2-372, H3K9me3 peptide, LANCE TR-FRET; 96,000 compounds, 0.15% hits; Q9H3R0;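 active = mean replicate inhibition above about 25%, with at least 55% of replicates also reaching it, limit read from the data, passing the limit was not always enough; inconclusive = only one of those two conditions met; inactive = neither condition met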
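Material: GST-tagged GASC-1 (JMJD2C) catalytic fragment, aa 2-372. Input: enzyme final amount 10 nM. Medium: HEPES buffer, pH 7.5, plus ascorbate. Reagent: H3K9me3 peptide substrate, Fe(II), 2-oxoglutarate. Doses: single dose. Times: reaction 30 min RT, detection step 1 h RT. Measured by: LANCE TR-FRET. Evaluation: Fall in 671/618 emission ratio as inhibition.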
IDH1 R132H inh: blocks human IDH1 R132H reductase activity; 70,000 compounds, 0.18% hits; diaphorase/resazurin fluorescence, 60 min; inhibition, % at 10 µM; AID 624101; in the data active = inhibition above about 34%; inconclusive = no clear call, values can overlap the other calls; inactive = below about 11%
Target sequence (O75874 whole entry R132H): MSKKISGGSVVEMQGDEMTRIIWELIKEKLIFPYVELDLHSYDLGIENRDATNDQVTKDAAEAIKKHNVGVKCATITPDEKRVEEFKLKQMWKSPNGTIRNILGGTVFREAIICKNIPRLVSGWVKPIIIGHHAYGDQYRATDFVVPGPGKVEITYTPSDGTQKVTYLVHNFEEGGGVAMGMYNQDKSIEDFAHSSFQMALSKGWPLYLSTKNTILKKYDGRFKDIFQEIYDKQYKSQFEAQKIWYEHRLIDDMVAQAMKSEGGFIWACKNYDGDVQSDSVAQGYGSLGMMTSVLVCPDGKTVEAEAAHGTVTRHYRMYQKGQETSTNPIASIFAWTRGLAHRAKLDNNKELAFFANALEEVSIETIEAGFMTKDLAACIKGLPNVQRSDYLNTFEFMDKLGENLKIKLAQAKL
T cruzi growth-1: blocks T. cruzi growth in NIH3T3 culture. T. cruzi beta-gal in NIH3T3, GalScreen luminescence, 90 h. inhibition, % at 8.34 µM. 77,000 compounds, 5.9% hits. AID 624255;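 active = mean inhibition above about 93%, with at least 55% of replicates each passing it, limit read from the data, passing the limit was not always enough; inconclusive = only one of those two conditions holds; inactive = neither condition holds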
Pf Dd2 growth: P. falciparum Dd2 growth inhibition; SYBR Green, 72 h; active compounds read low; activity change, % at 10 µM; 94,000 compounds, 2.3% hits; AID 1159554; in the data active = activity change below about -80%; inconclusive = no clear call, values can overlap the other calls
T cruzi growth-2: inhibitors of T. cruzi proliferation | shares compounds with T cruzi growth-1 | T. cruzi beta-gal in NIH3T3, GalScreen luminescence, 90 h | inhibition, % at 8.35 µM | 5,600 compounds, 72% hits | AID 651739;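 active = mean replicate inhibition above about 95% and at least 55% of replicates individually reaching it, limit read from the data; inconclusive = only one of the two criteria is met; inactive = neither criterion is met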
T cruzi growth-3: inhibitors of T. cruzi proliferation; AID 651740; T. cruzi beta-gal in NIH3T3, GalScreen luminescence, 90 h; inhibition, % at 2.09 µM; shares compounds with T cruzi growth-1; 5,600 compounds, 21% hits;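 active = mean inhibition above about 95%, with at least 55% of replicates also reaching it, limit read from the data; inconclusive = meets just one of the two conditions; inactive = meets neither condition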
3T3 cytotox: NIH/3T3 (mouse) viability loss. shares compounds with T cruzi growth-1. NIH/3T3 viability, CellTiter-Glo ATP luminescence, 90 h. cytotoxicity (signal decrease), % at 8.35 µM. 5,600 compounds, 14% hits;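 active = mean signal decrease across replicates above about 35% based on untreated-well scatter, with enough replicates individually passing, limit read from the data; inconclusive = no rule stated though some were filed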
3T3 cytotox 2: NIH/3T3 (mouse) viability loss; shares compounds with T cruzi growth-1; NIH/3T3 viability, CellTiter-Glo ATP luminescence, 90 h; inhibition, % at 24.9 µM; 5,600 compounds, 56% hits; AID 651744;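 active = mean loss of cell viability signal at or above a set limit, and enough replicates individually reaching it; inconclusive = meets only the mean limit or only the replicate share; inactive = meets neither condition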
Of the large screens only hits and unclear results are named; the others gave an inactive call (follow-up assays come after a bar, where shown). The list is not random: actives were taken first. Their share in the collection is about 5.8%.

C[C@@H]1CCCCO[C@@H](CN(C)Cc2ccc(C(F)(F)F)cc2)[C@H](C)CN([C@@H](C)CO)C(=O)c2cc(NC(=O)NC3CCCCC3)ccc2O1	T cruzi growth-1 inconclusive (no result: IDH1 R132H inh) | T cruzi growth-2 98.0 | T cruzi growth-3 117.9 | 3T3 cytotox inactive | 3T3 cytotox 2 inactive
COCC(=O)Nc1ccc2c(c1)[C@@H]1C[C@@H](CC(=O)NCc3ccc(-c4ccccc4)cc3)O[C@@H](CO)[C@@H]1O2	T cruzi growth-1 inconclusive | T cruzi growth-2 inactive | T cruzi growth-3 inactive | 3T3 cytotox 36.8 | 3T3 cytotox 2 inactive
C[C@H]1CCCCO[C@@H](CN(C)Cc2ccc(C(=O)O)cc2)[C@@H](C)CN([C@@H](C)CO)C(=O)c2cc(NC(=O)Nc3cccc4ccccc34)ccc2O1	none
CCOC(=O)c1ccccc1NC(=O)c1cc(Cl)ccc1NC(=O)c1ccc(OC)cc1	none (no result: KDM4C inh, T cruzi growth-1, Pf Dd2 growth)
O=C(COc1ccc(Br)cc1)Nc1cccc(-c2nc3cc(Cl)ccc3o2)c1	none (no result: KDM4C inh, T cruzi growth-1, Pf Dd2 growth)
C[C@H](CO)N1C[C@H](C)[C@@H](CN(C)Cc2ccc3c(c2)OCO3)Oc2cc(C#CCN(C)C)ccc2S1(=O)=O	T cruzi growth-1 103 | T cruzi growth-2 110 | T cruzi growth-3 inactive | 3T3 cytotox inconclusive | 3T3 cytotox 2 105
C[C@@H]1CN([C@@H](C)CO)C(=O)c2cc(NC(=O)c3ccccc3)ccc2O[C@@H](C)CCCCO[C@H]1CN(C)Cc1ccncc1	T cruzi growth-1 101 (no result: IDH1 R132H inh) | T cruzi growth-2 109 | T cruzi growth-3 inactive | 3T3 cytotox inactive | 3T3 cytotox 2 inactive
Cc1c(NC(=O)CN(c2ccccc2F)S(C)(=O)=O)cccc1[N+](=O)[O-]	none (no result: KDM4C inh, T cruzi growth-1, Pf Dd2 growth)
CCCNC(=O)N1[C@H](CN(C)C(C)=O)[C@H](c2ccc(C3=CCCC3)cc2)[C@@H]1CO	T cruzi growth-1 inconclusive (no result: IDH1 R132H inh) | T cruzi growth-2 inactive | T cruzi growth-3 inactive | 3T3 cytotox inactive | 3T3 cytotox 2 inactive
O=C(CSc1nnc2sc3ccccc3n12)Nc1c(Cl)cccc1Cl	none (no result: KDM4C inh, T cruzi growth-1, Pf Dd2 growth)
O=C(C[C@H]1CC[C@H]2[C@@H](COC[C@H](O)CN2Cc2ccccc2)O1)N[C@@H]1CCN(Cc2ccccc2)C1	T cruzi growth-1 98 (no result: IDH1 R132H inh) | T cruzi growth-2 99 | T cruzi growth-3 inactive | 3T3 cytotox inactive | 3T3 cytotox 2 inactive
O=C(c1ccccc1)c1ccc2nc(-c3cccc(NC(=O)C4CCCO4)c3)[nH]c2c1 (stereo unspecified)	none (no result: KDM4C inh, T cruzi growth-1, Pf Dd2 growth)
C[C@@H]1CN([C@@H](C)CO)C(=O)c2cc(NS(=O)(=O)c3ccc(F)cc3)ccc2O[C@@H](C)CCCCO[C@@H]1CN(C)Cc1ccccc1	T cruzi growth-1 104.9 | T cruzi growth-2 99.2 | T cruzi growth-3 inactive | 3T3 cytotox inactive | 3T3 cytotox 2 106.9
C[C@@H]1CN([C@@H](C)CO)C(=O)c2cc(NC(=O)Nc3ccc(F)cc3)ccc2O[C@@H](C)CCCCO[C@H]1CN(C)C(=O)C1CCCCC1	none
Cc1cccc(-c2ccc([C@H]3[C@@H](CO)N4CCCCN(C(=O)NC(C)C)C[C@H]34)cc2)c1	T cruzi growth-1 109.4 (no result: IDH1 R132H inh) | T cruzi growth-2 107.9 | T cruzi growth-3 inactive | 3T3 cytotox inactive | 3T3 cytotox 2 105.1
OC[C@H]1Nc2ccc(C#Cc3ccc(F)cc3)cc2[C@@H]2[C@H]1CCN2Cc1ccc2c(c1)OCO2	T cruzi growth-1 inconclusive (no result: IDH1 R132H inh) | T cruzi growth-2 103 | T cruzi growth-3 97 | 3T3 cytotox 40 | 3T3 cytotox 2 104
C[C@@H]1CN([C@H](C)CO)C(=O)c2cc(NC(=O)Nc3cccc4ccccc34)ccc2O[C@H]1CN(C)Cc1ccc(Cl)c(Cl)c1	T cruzi growth-1 101.5 | T cruzi growth-2 102.1 | T cruzi growth-3 95.6 | 3T3 cytotox 42.7 | 3T3 cytotox 2 29.2
Cc1ccc(S(=O)(=O)Nc2ccc3c(c2)C(=O)N([C@@H](C)CO)C[C@@H](C)[C@@H](CN(C)C(=O)Nc2ccc(F)cc2)OCCCC[C@H](C)O3)cc1	none
